Test results: the M2OR odorant receptor database
Where a chain is given by its changes, count along the chain named.

How the values were obtained:
Conditions in all cases: stereoisomer not certain
[1] = tested on: T1, O10R2 I170L
T1 sequence (whole entry): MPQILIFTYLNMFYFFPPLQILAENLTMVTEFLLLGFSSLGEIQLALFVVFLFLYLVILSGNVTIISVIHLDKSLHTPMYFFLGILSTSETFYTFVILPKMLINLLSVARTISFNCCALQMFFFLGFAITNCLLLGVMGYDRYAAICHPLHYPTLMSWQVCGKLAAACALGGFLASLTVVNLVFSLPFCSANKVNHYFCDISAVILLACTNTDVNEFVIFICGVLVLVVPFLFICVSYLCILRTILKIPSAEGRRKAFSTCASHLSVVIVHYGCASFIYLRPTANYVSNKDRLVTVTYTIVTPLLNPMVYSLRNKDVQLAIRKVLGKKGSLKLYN
Procedure, shortened: (§1)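 Each entry records the cell line, G-protein, co-transfected protein and tags used. Methods varied with the source, often transient luciferase assays in mammalian cell lines. A receptor–molecule pair is called responsive (active) if the original authors judged its signal statistically different from baseline and non-responsive (inactive) otherwise.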

[2] = tested on: T2, O10T2 I137M
T2 sequence (whole entry): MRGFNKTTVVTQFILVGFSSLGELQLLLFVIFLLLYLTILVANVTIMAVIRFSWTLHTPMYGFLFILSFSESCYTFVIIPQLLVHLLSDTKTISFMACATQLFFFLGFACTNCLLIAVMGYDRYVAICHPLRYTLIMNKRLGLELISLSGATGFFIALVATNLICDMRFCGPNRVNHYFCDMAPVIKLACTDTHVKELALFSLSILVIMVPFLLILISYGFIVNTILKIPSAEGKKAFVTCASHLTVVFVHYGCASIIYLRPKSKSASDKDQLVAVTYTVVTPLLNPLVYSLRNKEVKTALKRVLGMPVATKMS
Procedure, shortened: as §1

[3] = tested on: T3, O10V1 Q123R
T3 sequence (whole entry): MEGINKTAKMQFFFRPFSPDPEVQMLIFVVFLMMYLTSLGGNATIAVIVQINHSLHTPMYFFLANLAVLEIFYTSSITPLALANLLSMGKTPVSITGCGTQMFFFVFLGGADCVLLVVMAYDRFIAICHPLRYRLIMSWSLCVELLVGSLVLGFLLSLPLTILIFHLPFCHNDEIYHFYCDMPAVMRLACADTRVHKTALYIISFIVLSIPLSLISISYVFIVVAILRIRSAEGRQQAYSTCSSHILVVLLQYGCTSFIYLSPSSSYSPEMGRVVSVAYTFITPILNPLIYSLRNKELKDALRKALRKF
Procedure, shortened: as §1

[4] = tested on: T4, O10X1 N4T R181S
T4 sequence (whole entry): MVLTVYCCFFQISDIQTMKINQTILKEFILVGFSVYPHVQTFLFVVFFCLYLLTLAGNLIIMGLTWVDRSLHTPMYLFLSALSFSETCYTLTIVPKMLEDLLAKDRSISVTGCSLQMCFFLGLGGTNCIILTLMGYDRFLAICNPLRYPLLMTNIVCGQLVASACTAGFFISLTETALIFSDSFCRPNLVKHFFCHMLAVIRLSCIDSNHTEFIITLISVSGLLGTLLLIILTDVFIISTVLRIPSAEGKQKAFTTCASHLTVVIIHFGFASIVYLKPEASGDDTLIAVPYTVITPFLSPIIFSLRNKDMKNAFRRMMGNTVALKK
Procedure, shortened: as §1

[5] = tested on: T5, O11G2 F3I I99N V116I
T5 sequence (whole entry): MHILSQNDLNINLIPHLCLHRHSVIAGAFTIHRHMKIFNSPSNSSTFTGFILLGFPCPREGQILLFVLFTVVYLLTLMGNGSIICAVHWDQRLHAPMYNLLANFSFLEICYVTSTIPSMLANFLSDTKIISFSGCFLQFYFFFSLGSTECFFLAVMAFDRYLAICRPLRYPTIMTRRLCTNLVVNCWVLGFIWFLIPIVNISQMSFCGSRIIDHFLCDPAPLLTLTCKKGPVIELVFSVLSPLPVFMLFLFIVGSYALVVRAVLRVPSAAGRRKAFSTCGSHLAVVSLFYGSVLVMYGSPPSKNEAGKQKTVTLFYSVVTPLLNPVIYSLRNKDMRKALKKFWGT
Procedure, shortened: as §1

[6] = tested on: T6, O11H1 M240V
T6 sequence (whole entry): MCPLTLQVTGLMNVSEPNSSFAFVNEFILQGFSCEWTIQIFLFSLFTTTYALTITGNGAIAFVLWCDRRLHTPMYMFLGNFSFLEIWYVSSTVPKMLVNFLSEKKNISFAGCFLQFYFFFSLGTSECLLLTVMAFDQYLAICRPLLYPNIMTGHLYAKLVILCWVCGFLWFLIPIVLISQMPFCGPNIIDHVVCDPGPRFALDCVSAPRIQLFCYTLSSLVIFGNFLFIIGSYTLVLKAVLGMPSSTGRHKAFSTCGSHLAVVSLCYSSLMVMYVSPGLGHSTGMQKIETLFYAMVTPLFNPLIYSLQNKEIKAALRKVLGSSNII
Procedure, shortened: as §1

[7] = tested on: T7, O11H6 I107T
T7 sequence (whole entry): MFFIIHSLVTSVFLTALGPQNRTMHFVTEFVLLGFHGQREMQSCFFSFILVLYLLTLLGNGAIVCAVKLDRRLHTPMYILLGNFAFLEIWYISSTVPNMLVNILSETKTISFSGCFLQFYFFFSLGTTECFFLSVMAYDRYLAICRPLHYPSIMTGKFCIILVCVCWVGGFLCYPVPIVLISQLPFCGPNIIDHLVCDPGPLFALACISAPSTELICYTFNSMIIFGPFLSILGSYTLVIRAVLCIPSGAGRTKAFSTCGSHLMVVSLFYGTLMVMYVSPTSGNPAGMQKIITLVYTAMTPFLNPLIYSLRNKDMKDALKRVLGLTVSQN
Procedure, shortened: as §1

[8] = tested on: T8, O11HC C156Y V240M
T8 sequence (whole entry): T6 sequence (whole entry) with S33T, R68W, V240M
Procedure, shortened: as §1

[9] = tested on: T9, O12D2 S104F
T9 sequence (whole entry): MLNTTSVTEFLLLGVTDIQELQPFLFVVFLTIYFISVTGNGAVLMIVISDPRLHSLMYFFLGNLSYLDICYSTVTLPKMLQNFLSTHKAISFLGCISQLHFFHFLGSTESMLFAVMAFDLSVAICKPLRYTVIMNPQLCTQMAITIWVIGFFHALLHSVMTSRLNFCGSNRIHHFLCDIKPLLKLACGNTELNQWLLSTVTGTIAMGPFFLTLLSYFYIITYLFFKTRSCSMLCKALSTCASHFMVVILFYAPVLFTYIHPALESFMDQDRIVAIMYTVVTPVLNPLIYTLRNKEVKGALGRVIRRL
Procedure, shortened: as §1

[10] = tested on: T10, O13C2 H6Q
T10 sequence (whole entry): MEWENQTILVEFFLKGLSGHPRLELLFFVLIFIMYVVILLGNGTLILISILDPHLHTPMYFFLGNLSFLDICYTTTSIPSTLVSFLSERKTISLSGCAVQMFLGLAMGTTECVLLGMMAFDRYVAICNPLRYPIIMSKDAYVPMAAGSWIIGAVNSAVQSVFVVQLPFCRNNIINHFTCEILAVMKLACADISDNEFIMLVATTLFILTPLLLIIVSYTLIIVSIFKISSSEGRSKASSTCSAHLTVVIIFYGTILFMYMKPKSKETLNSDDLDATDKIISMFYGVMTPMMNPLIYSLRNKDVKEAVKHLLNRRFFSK
Procedure, shortened: as §1

Measured: odorant receptor agonist call

Cc1cnc(C)c(C)n1
inactive: [1] | [2] | [3] | [4] | [5] | [6] | [7] | [8] | [9] | [10]

CC1=C(O)C(=O)C(C)O1 (stereo not given)
inactive: [1] | [2] | [3] | [4] | [5] | [6] | [7] | [8] | [9] | [10]

CCCC(S)CCOC(C)=O (stereo not given)
inactive: [1] | [2] | [3] | [4] | [5] | [6] | [7] | [8] | [9] | [10]

CC1=C(O)C(=O)OC1C (stereo not given)
inactive: [1] | [2] | [3] | [4] | [5] | [6] | [7] | [8] | [9] | [10]

CCC1OC(=O)C(O)=C1C (stereo not given)
inactive: [1] | [2] | [3] | [4] | [5] | [6] | [7] | [8] | [9] | [10]

CCCCCCC=CCCC=O
inactive: [1] | [2] | [3] | [4] | [5] | [6] | [7] | [8] | [9] | [10]

CCC1OC(C)=C(O)C1=O (stereo not given)
inactive: [1] | [2] | [3] | [4] | [5] | [6] | [7] | [8] | [9] | [10]

CC1=NC(C)C(C)S1 (stereo not given)
inactive: [1] | [2] | [3] | [4] | [5] | [6] | [7] | [8] | [9] | [10]
